The source of these data is ChEMBL document CHEMBL1124245, “Investigation of the structural parameters involved in the mu and delta opioid receptor discrimination of linear enkephalin-related peptides” (J Med Chem, 1988).

Numbered stars: 1 amine (or outer) side, 2 acyl side, 3 side chain; on linkers, the order of the positions; unused ones are H or OH. Square brackets hold non-standard residues; d marks the D form. Peptide text beside a SMILES is read from it. X1 = CC[C@H](O)[C@H](N[*:1])C(=O)[*:2]; azaGly = NNC(=O)O

Experiment [1] deals with Mu-type opioid receptor (Rattus norvegicus, UniProt P33535). Kind of experiment: Inhibition of [3H]DAGO binding to mu 1 opioid receptor in rat brain membranes. The class given is cell membranes. In outline: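 Rat brain membranes, 0.6–0.7 mg protein, in 50 mM Tris-HCl pH 7.4 with 1 nM [3H]DAGO. Incubated 40 min at 35 °C, then filtered and washed with cold buffer. Bound radioactivity counted by scintillation. Nonspecific binding taken with 10 µM levorphanol, triplicates. Nine unlabeled-ligand concentrations, Hill-plot fit, Ki by Cheng-Prusoff. Three to six independent determinations.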
Sequence of Mu-type opioid receptor (Rattus norvegicus, UniProt P33535) (P33535 whole entry): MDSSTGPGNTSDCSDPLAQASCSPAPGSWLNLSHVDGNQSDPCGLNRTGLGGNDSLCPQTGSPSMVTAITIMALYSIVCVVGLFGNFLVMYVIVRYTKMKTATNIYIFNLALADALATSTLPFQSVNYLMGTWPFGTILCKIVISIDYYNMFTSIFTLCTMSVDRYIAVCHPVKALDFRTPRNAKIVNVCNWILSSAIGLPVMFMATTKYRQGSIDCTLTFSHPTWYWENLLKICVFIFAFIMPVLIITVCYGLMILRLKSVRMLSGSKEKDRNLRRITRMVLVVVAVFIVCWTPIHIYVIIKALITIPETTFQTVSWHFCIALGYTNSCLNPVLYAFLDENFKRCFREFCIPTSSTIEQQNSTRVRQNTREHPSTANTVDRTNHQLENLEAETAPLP

Experiment [2] addresses Opioid receptors; mu & delta (Homo sapiens, UniProt P41143+P35372). Kind of experiment: Inhibition of electrically evoked contraction of guinea pig ileum (myenteric plexus;longitudinal muscle)[agonist action at mu 1 opioid receptors) and inhibition of electrically evoked contraction of mouse vas deferens (agonist action at delta 1 opioid receptor). The class given is functional, tissue-based.

Experiment [3] deals with T1, Delta-type opioid receptor (Rattus norvegicus, UniProt P33533). Nature of the experiment: Inhibition of [3H]DSLET binding to delta 1 opioid receptors in rat brain membranes. The class given is cell membranes.
T1 sequence (P33533 whole entry): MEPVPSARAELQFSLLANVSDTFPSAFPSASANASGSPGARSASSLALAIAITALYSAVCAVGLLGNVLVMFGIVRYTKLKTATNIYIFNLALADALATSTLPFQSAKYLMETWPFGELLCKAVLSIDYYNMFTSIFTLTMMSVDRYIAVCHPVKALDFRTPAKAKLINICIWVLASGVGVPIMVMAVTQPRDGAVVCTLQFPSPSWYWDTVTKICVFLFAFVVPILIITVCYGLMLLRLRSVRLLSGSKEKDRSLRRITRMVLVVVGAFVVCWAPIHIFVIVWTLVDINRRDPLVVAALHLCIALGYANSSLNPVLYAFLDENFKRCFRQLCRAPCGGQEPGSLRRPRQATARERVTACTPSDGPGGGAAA
The target of experiment [4] is Mu-type opioid receptor (Cavia porcellus, UniProt P97266). Nature of the experiment: Inhibition of electrically evoked contraction of guinea pig ileum (myenteric plexus:longitudinal muscle preparation) by agonist action at mu 1 opioid receptors. The class given is functional, tissue-based. The method in brief: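 Electrically stimulated guinea pig ileum twitch. IC50 for half-maximal inhibition taken from six to eight log dose-response curves, six concentrations each. [Met]enkephalin IC50 measured on the same preparation. Agonist IC50 multiplied by the mean [Met]enkephalin IC50 divided by that assay's [Met]enkephalin IC50.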
Sequence of Mu-type opioid receptor (Cavia porcellus, UniProt P97266) (P97266 whole entry): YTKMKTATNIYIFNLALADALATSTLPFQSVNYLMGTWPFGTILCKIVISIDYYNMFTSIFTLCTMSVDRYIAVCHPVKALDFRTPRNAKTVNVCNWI

The species named for experiment [5] is Mus musculus. Nature of the experiment: Inhibitory activity before protection from beta-CNS-induced inactivation in MVD. The class given is functional.
The species named for experiment [6] is Mus musculus. Kind of experiment: Inhibitory activity after protection from beta-CNS-induced inactivation in MVD. The class given is functional.
Experiment [7] concerns Mus musculus. Kind of experiment: Analgesic potency in mice after icv injection and 10 min before exposing to hot plate. The class given is functional. The method in brief:
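Albino mice, 24–28 g, given drug icv by hand (10 µL, modified 30-gauge needle). Jump latency timed on a 55 ± 0.2 °C hot plate 10 min later, experimenter blind. Cut-off 180 s = 100% analgesia. Percent analgesia = (Tt−Tc)/(180 s−Tc). 10 mice per point. AD50 and 95% confidence limits by Litchfield–Wilcoxon.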

Experiment [8] deals with T1, Delta-type opioid receptor. Kind of experiment: Ability to inhibit the binding of [3H]DSLET to Opioid receptor delta 1 in rat brain membranes. The class given is cell membranes.

As to `CCN(C(=O)CNC(=O)[C@@H](C)NC(=O)[C@@H](N)Cc1ccc(O)cc1)C(C)CC(C)C` (stereo partly specified), the Ki (in general, a dissociation constant, usually derived from enzyme kinetics or from competition with a known ligand) on Mu-type opioid receptor [1] was 35.5 nM; in experiment [3], 3450 nM. Also, the 50% inhibitory concentration (IC50) (in general, the midpoint of a concentration-inhibition curve) in experiment [2] was 1800 nM; at Mu-type opioid receptor [4] it was 216 nM.
For `CC(C)C[C@H](NC(=O)[C@H](Cc1ccccc1)NC(=O)CNC(=O)[C@@H](CO)NC(=O)[C@@H](N)Cc1ccc(O)cc1)C(=O)N[C@H](C(=O)O)[C@@H](C)O`, the Ki in experiment [3] is 4.8 nM. Moreover, the IC50 in the experiment listed under Mus musculus [5] (Mus musculus) was 0.38 nM; in the experiment listed under Mus musculus [6] (Mus musculus) it was 0.65 nM; at Mu-type opioid receptor [4] it was 406 nM. Besides, the dose in the experiment on Mus musculus [7] was determined as 130 pmol/mouse.
As to `CC(C)C[C@H](NC(=O)[C@H](Cc1ccccc1)NC(=O)CNC(=O)[C@H](NC(=O)[C@@H](N)Cc1ccc(O)cc1)[C@H](C)O)C(=O)N[C@@H](CO)C(=O)O`, the Ki at Mu-type opioid receptor [1] was determined as 41.9 nM; in experiment [3], 4.18 nM. The figures for the IC50 (in experiment [2]; on Mu-type opioid receptor [4]) were 0.25 nM and 99 nM, respectively.
In turn, `CC(C)C[C@H](NC(=O)[C@H](Cc1ccccc1)NC(=O)CNC(=O)[C@H](NC(=O)[C@@H](N)Cc1ccc(O)cc1)[C@H](C)O)C(=O)N[C@H](C(=O)O)[C@@H](C)O` [listing 1 of 2 here] had a Ki at Mu-type opioid receptor [1] of 25.3 nM. Besides, the concentration for half-maximal inhibition (IC50) in experiment [2] was 0.15 nM; in the experiment listed under Mus musculus [5] it was 0.13 nM; in the experiment filed under Mus musculus [6], 0.22 nM; on Mu-type opioid receptor [4], 460 nM.
As to `CC(C)C[C@H](NC(=O)[C@H](Cc1ccccc1)NC(=O)CNC(=O)[C@H](NC(=O)[C@@H](N)Cc1ccc(O)cc1)[C@H](C)O)C(=O)N[C@H](C(=O)O)[C@@H](C)O` [listing 2 of 2 here], the dose in the experiment on Mus musculus [7] was found to be 50 pmol/mouse.
Regarding `CC(C)C[C@H](NC(=O)[C@H](CC(C)C)NC(=O)[C@H](Cc1ccccc1)NC(=O)CNC(=O)[C@H](NC(=O)[C@@H](N)Cc1ccc(O)cc1)[C@H](C)O)C(=O)O`, the Ki at Mu-type opioid receptor [1] is 38 nM; in experiment [3], 2.65 nM. Also, the concentration for half-maximal inhibition (IC50) came out at 0.41 nM in experiment [2] and 260 nM at Mu-type opioid receptor [4].
`CC(C)CC(C)NC(=O)CNC(=O)[C@H](C)NC(=O)[C@@H](N)Cc1ccc(O)cc1` (stereo partly specified): the IC50 entry is “>= 50000 nM” in experiment [2] and not below 50000 nM at Mu-type opioid receptor [4].
Turning to `CC(C)CC(C)NC(=O)CNC(=O)[C@@H](CO)NC(=O)[C@@H](N)Cc1ccc(O)cc1` (stereo partly specified), the inhibitory constant (Ki) was determined as 43 nM at Mu-type opioid receptor [1] and 1370 nM in experiment [3]. Besides, the values for the half-maximal inhibitory concentration (IC50) (in experiment [2]; at Mu-type opioid receptor [4]) were 990 nM and 718 nM, respectively.
The corresponding values for `CC(C)CC(C)NC(=O)CNC(=O)[C@@H](COC(C)(C)C)NC(=O)[C@@H](N)Cc1ccc(O)cc1` (stereo partly specified) are 13.7 nM, 39 nM, 105 nM and 111 nM.
For `CC(C)C[C@H](NC(=O)[C@H](Cc1ccccc1)NC(=O)CNC(=O)[C@H](NC(=O)[C@@H](N)Cc1ccc(O)cc1)[C@H](C)O)C(=O)N1C[C@H](O)C[C@H]1C(=O)O`, the Ki turned out to be 43.8 nM at Mu-type opioid receptor [1] and 7.6 nM in experiment [3]. The IC50 is 1.1 nM in experiment [2] and 88 nM on Mu-type opioid receptor [4]. The same molecule came in with a dose in the experiment on Mus musculus [7] of 252 pmol/mouse.
`CC(C)CCNC(=O)CNC(=O)[C@@H](C)NC(=O)[C@@H](N)Cc1ccc(O)cc1`: the Ki at Mu-type opioid receptor [1] turned out to be 10 nM; in experiment [3], 1020 nM. In addition, the IC50 in experiment [2] is 3410 nM; on Mu-type opioid receptor [4] it was 323 nM.
Consider `CC(C)C[C@H](NC(=O)[C@H](CC(C)C)NC(=O)[C@H](Cc1ccccc1)NC(=O)CNC(=O)[C@@H](CO)NC(=O)[C@@H](N)Cc1ccc(O)cc1)C(=O)O`, for which the Ki at Mu-type opioid receptor [1] is 158 nM; in experiment [3], 9.12 nM. Moreover, the IC50 in experiment [2] was found to be 2.45 nM; at Mu-type opioid receptor [4], 257 nM. Further, the dose in the experiment on Mus musculus [7] turned out to be 610 pmol/mouse.
As to `CSCC[C@@H](NC(=O)[C@@H](N)Cc1ccc(O)cc1)C(=O)NCC(=O)NCCC(C)C`, the inhibition constant Ki at Mu-type opioid receptor [1] is 15 nM; in experiment [3], 600 nM. Besides, the IC50 in experiment [2] was determined as 733 nM; at Mu-type opioid receptor [4] it was 154 nM.
On to `CC(C)CC(C)NC(=O)CNC(=O)C(C)(C)NC(=O)[C@@H](N)Cc1ccc(O)cc1` (stereo partly specified), for which the inhibition constant Ki at Mu-type opioid receptor [1] turned out to be 171 nM; in experiment [3], 6880 nM. Moreover, the 50% inhibitory concentration (IC50) in experiment [2] amounted to 4720 nM; at Mu-type opioid receptor [4], 1850 nM.
The corresponding values for `CC(C)C[C@@H](C(=O)N[C@H](C(=O)O)[C@@H](C)O)N(C)C(=O)[C@H](Cc1ccccc1)NC(=O)CNC(=O)[C@H](NC(=O)[C@@H](N)Cc1ccc(O)cc1)[C@H](C)O` are 157 nM, 30.7 nM, 1.33 nM and 224 nM.
The corresponding values for `CC(C)C[C@@H](C(=O)NCCO)N(C)C(=O)CNC(=O)[C@@H](C)NC(=O)[C@@H](N)Cc1ccc(O)cc1` are 116 nM, 3810 nM, 3180 nM and 379 nM.
The corresponding values for `CC(C)CC(C)NC(=O)CNC(=O)[C@@H](C)NC(=O)[C@@H](N)Cc1ccc(O)cc1` (stereo partly specified) are 17 nM, 480 nM, 1050 nM and 237 nM.
In the case of `CC[C@H](O)[C@H](NC(=O)[C@@H](N)Cc1ccc(O)cc1)C(=O)NCC(=O)N[C@@H](Cc1ccccc1)C(=O)N[C@@H](CC(C)C)C(=O)N[C@H](C(=O)O)[C@@H](C)O` (H-Y[X1]GFLT-OH), the Ki amounted to 16 nM on Mu-type opioid receptor [1] and 2.2 nM in experiment [3]. Moreover, the half-inhibitory concentration (IC50) was found to be 0.05 nM in experiment [2] and 21.3 nM at Mu-type opioid receptor [4].
The corresponding values for `CC(C)C[C@H](NC(=O)[C@H](Cc1ccccc1)NC(=O)CNC(=O)NNC(=O)[C@@H](N)Cc1ccc(O)cc1)C(=O)N[C@H](C(=O)O)[C@@H](C)O` (H-Y[azaGly]GFLT-OH) are 9790 nM, 395 nM, 38 nM and 14000 nM.
Regarding `CC(C)C[C@@H](NC(=O)[C@H](Cc1ccccc1)NC(=O)CNC(=O)[C@@H](C)NC(=O)[C@@H](N)Cc1ccc(O)cc1)C(=O)O` [DADLE], the dose in the experiment with Mus musculus [7] came out at 12 pmol/mouse.
Turning to `C[C@@H](NC(=O)[C@@H](N)Cc1ccc(O)cc1)C(=O)NCC(=O)N(C)[C@@H](Cc1ccccc1)C(=O)NCCO` [DAMGO], in experiment [8], affinity was put at a Ki of 700 nM. Further, the IC50 in the experiment listed under Mus musculus [5] (Mus musculus) amounted to 100 nM; in the experiment filed under Mus musculus [6] (Mus musculus) it was 2400 nM; on Mu-type opioid receptor [4], 11.5 nM. Besides, the dose with Mus musculus [7] worked out at 1 pmol/mouse.
